The results in this text go back to ChEMBL document CHEMBL1125330, “N-substituted pyrazino[2,3-c][1,2,6]thiadiazine 2,2-dioxides. A new class of diuretics” (J Med Chem, 1992).

Each structure is given as a SMILES string.

For data set [1], the species on record is Rattus norvegicus. Description: Mean urinary output in rats (Control/Drug treatment; value 23.3/29.9. In kind it is ADME, organism-based, Urine. Particulars: in vivo.
The subject of data set [2] is Rattus norvegicus. The data set can be described thus: Mean sodium excretion in rats when compound administered at 0 mg/kg po and vehicle dosed at 0 umol/kg. In kind it is ADME, organism-based. Also on record: dose 0 mg/kg, route oral. The following applies: in vivo. An outline of the steps:
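Male Sprague-Dawley rats (HC/CFY, 175-200 g) fasted and water-deprived 18 h before and during the test. Dosed by gavage at 2.5-160 mg/kg in 1% carboxymethyl cellulose/0.1% Tween 80, 0.5 mL/100 g bw. Immediately hydrated with water (2.5 mL/100 g bw, po). Urine collected 6 h in metabolic cages; Na+ and K+ by flame photometry; mean mequiv/6 h/kg bw; nonpaired Student t-test.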

Data set [3] has as its system Rattus norvegicus. The data set can be described thus: Mean potassium excretion in rats when compound administered at 0 mg/kg po and vehicle dosed at 0 umol/kg. Type of data set: ADME, organism-based. Also on record: dose 0 mg/kg, route oral. The following applies: in vivo. The procedure, abridged:
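Male Sprague-Dawley rats (HC/CFY, 175-200 g), no food or water for 18 h before and during the test. Single gavage dose (2.5-160 mg/kg; vehicle 1% carboxymethyl cellulose/0.1% Tween 80, 0.5 mL/100 g bw), then distilled water 2.5 mL/100 g bw po. Individual metabolic cages, 6 h urine. K+ by flame photometry, Cl- colorimetric, as mequiv/6 h/kg bw; unpaired Student t-test vs control.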

The test system of data set [4] is Rattus norvegicus. The data set can be described thus: Post dosing time interval of maximum activity. In kind it is functional. An outline of the steps:
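Interval of peak activity taken from timed urine collections (0-1, 1-2, 2-3, 3-4, 4-6 h) after a single oral dose in water-loaded fasted rats, […]. Urine volume and Na+ excretion followed over time.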

Data set [5] is filed under the species Rattus norvegicus. The following applies: in vivo, po, 80 mg/kg.
Data set [6] is filed under the species Rattus norvegicus. Description: Dose required to produce increase in 50 % in urine production vs control groups. The following applies: Rattus norvegicus, Urine. Type of data set: functional. An outline of the steps: (§1)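 Male Sprague-Dawley rats (HC/CFY, 175-200 g), fasted and water-deprived 18 h before and during the test. Compound dosed by gavage in 1% carboxymethyl cellulose/0.1% Tween 80, then water load 2.5 mL/100 g bw po. Urine collected 6 h in metabolic cages; Na+ by flame photometry. Effective doses vs vehicle controls derived by linear regression of dose-response data.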

Data set [7] has as its system Rattus norvegicus. Description: Dose required to produce an excretion of 2 mequiv of Na+/kg bw/6h vs control groups. Type of data set: functional. An outline of the steps:
as §1

The subject of data set [8] is Rattus norvegicus. Description: Mean urinary output in rats when compound administered at 0 mg/kg po and vehicle dosed at 0 umol/kg. Type of data set: ADME, organism-based, Urine. Also on record: dose 0 mg/kg, route oral. Particulars: in vivo. An outline of the steps: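 Water-loaded male Sprague-Dawley rats (HC/CFY, 175-200 g) fasted and without water for 18 h. Oral gavage of 2.5-160 mg/kg in 1% CMC with 0.1% Tween 80, then distilled water 2.5 mL/100 g po. Urine collected 6 h in metabolic cages, mean output in mL/6 h/kg bw. Unpaired Student t-test against vehicle; dose-response by linear regression.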

The species named for data set [9] is Rattus norvegicus. Description: Dose required to produce increase in 200 % in urine production vs control groups. In kind it is functional. An outline of the steps: as §1
The species entered for data set [10] is Rattus norvegicus. Description: Mean urinary output in rats (Control/Drug treatment value); value 27.7/36.4. The following applies: in vivo. In kind it is ADME, organism-based, Urine.
The species entered for data set [11] is Rattus norvegicus. Description: Mean sodium excretion in rats (Control/Drug treatment value); value 0.5/1.79. In kind it is ADME, organism-based. Particulars: in vivo.

One may read the ED50 as the dose that gives a 50% effect, or the effect in half of the subjects.

Turning to `CCN1c2nc(C(F)(F)F)c(C(F)(F)F)nc2C(N)=NS1(=O)=O`, the V in the data set filed under Rattus norvegicus [1] is 1.3.

Turning to `NS(=O)(=O)c1cc(C(=O)O)c(NCc2ccco2)cc1Cl` [FUROSEMIDE], in the data set with Rattus norvegicus [2], the Na is 0.39 m equiv 6hr-1 kg-1 (body weight)-1. In the data set on Rattus norvegicus [3], the K is 0.47 m equiv 6hr-1 kg-1 (body weight)-1. In addition, in the data set on Rattus norvegicus [4], the Time turned out to be 1 h. Moreover, the V in the data set listed under Rattus norvegicus [5] was 75.5 ml 6hr-1 (kg of body weight)-1; in the data set on Rattus norvegicus [8], 24.04 ml 6hr-1 (kg of body weight)-1. It took a dose of 12.1 mg/kg to reach the 50% effect level in the data set listed under Rattus norvegicus [6] (ED50). In addition, in the data set on Rattus norvegicus [7], the ED2 turned out to be 12.95 mg/kg. In the data set filed under Rattus norvegicus [9], this compound displayed an ED200 of 70.59 mg/kg.

The compound `CCN1c2nc(C)c(C)nc2C(N)=NS1(=O)=O` had a V in the data set listed under Rattus norvegicus [10] of 1.3. For the same compound, the Na in the data set filed under Rattus norvegicus [11] is listed as 3.6 m equiv 6hr-1 kg-1 (body weight)-1.
